Test results from ChEMBL document CHEMBL1123732, “Flavones. 1. Synthesis and antihypertensive activity of (3-phenylflavonoxy)propanolamines without beta-adrenoceptor antagonism” (J Med Chem, 1987).
Each block holds one compound with its values, some of them ahead of it. The source made the active and inactive calls. No cut-off for these calls is given here.

Legend:
Rattus norvegicus [1] = experiment: Percentage of fall in systolic blood pressure (SBP) at the following hours after dosing at 75 mg/kg (po) at 24 hr in spontaneously hypertensive rats(SHR); type: functional, Artery
Summary of the method: (§1)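 Male spontaneously hypertensive rats (Wistar-Kyoto strain), unanesthetized, dosed orally; systolic pressure measured by indirect tail cuff. Before each reading, rats warmed at 35-37 °C for 15-20 min to dilate the caudal artery. Five rats per treatment group; result is percentage fall in systolic pressure versus untreated control. Significance tested against control.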

Rattus norvegicus [2] = experiment: Percentage of fall in systolic blood pressure (SBP) at the following hours after dosing at 75 mg/kg (po) at 2 hr in spontaneously hypertensive rats(SHR); NS means not significant; type: functional, organism-based; design: dose 75 mg/kg; conditions: Artery; summary of the method: as §1
Rattus norvegicus [3] = experiment: Percentage of fall in systolic blood pressure (SBP) at the following hours after dosing at 75 mg/kg (po) at 5 hr in spontaneously hypertensive rats(SHR); type: functional, Artery; summary of the method: as §1
Rattus norvegicus [4] = experiment: Percentage of fall in systolic blood pressure (SBP) at the following hours after dosing at 75 mg/kg (po) at 7.5 hr in spontaneously hypertensive rats(SHR); type: functional, Artery; summary of the method: as §1
Rattus norvegicus [5] = experiment: […] systolic blood pressure (SBP) for compound-treated group relative to the value for untreated control at 75 mg/kg dose (po) in spontaneously hypertensive rats(SHR); type: functional, Artery; summary of the method: as §1
Rattus norvegicus [6] = experiment: Percentage of fall in systolic blood pressure (SBP) at the following hours after dosing at 75 mg/kg (po) at 24 hr in spontaneously hypertensive rats(SHR); NS means not significant; type: functional, organism-based; design: dose 75 mg/kg; conditions: Artery; summary of the method: as §1
Rattus norvegicus [7] = experiment: Percentage of fall in systolic blood pressure (SBP) at the following hours after dosing at 75 mg/kg (po) at 5 hr in spontaneously hypertensive rats(SHR); NS means not significant; type: functional, organism-based; design: dose 75 mg/kg; conditions: Artery; summary of the method: as §1
Adrenergic receptor beta [8] = biological target: T1, Adrenergic receptor beta (Rattus norvegicus, UniProt P18090+P10608+P26255); experiment: Evaluated for beta-receptor affinity, determined in rat brain membrane fraction with [3H]- dihydroalprenolol; type: cell membranes
Summary of the method: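 Rat brain with cerebellum removed, homogenized in ice-cold 50 mM Tris-HCl pH 8.0 and spun at 50000g for 15 min, pellet washed once more the same way. Binding used 0.4-0.6 mg protein, 1 nM [3H]dihydroalprenolol, 50 mM Tris pH 8.0, and 5-10 competitor concentrations. IC50 read visually from a semilog plot; Ki from Cheng-Prusoff with KD approximately 1 nM.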

Rattus norvegicus [9] = experiment: Percentage of fall in systolic blood pressure (SBP) at the following hours after dosing at 75 mg/kg (po) at 2 hr in spontaneously hypertensive rats(SHR):NS means not significant; type: functional, organism-based; design: dose 75 mg/kg; conditions: Artery; summary of the method: as §1
Rattus norvegicus [10] = experiment: Evaluated for the percentage inhibition of the depressor response of isoproterenol (0.25 mg/kg, iv) in spontaneously hypertensive rats at 150 mg/kg peroral dose; NI means no inhibition at 10 mg/kg, iv
Rattus norvegicus [11] = experiment: Percentage of fall in systolic blood pressure (SBP) at the following hours after dosing at 75 mg/kg (po) at 7.5 hr in spontaneously hypertensive rats(SHR); NS means not significant; type: functional, organism-based; design: dose 75 mg/kg; conditions: Artery; summary of the method: as §1
Rattus norvegicus [12] = experiment: Percentage of fall in systolic blood pressure (SBP) at the following hours after dosing at 75 mg/kg (po) at 2 hr in spontaneously hypertensive rats(SHR); type: functional, Artery; summary of the method: as §1
Rattus norvegicus [13] = experiment: Percentage of fall in systolic blood pressure (SBP) at the following hours after dosing at 17 mg/kg (po) at 7.5 hr in spontaneously hypertensive rats(SHR); type: functional, Artery; summary of the method: as §1
Rattus norvegicus [14] = experiment: Percentage of fall in systolic blood pressure (SBP) at the following hours after dosing at 17 mg/kg (po) at 24 hr in spontaneously hypertensive rats(SHR); type: functional, Artery; summary of the method: as §1
Rattus norvegicus [15] = experiment: Percentage of fall in systolic blood pressure (SBP) at the following hours after dosing at 17 mg/kg (po) at 2 hr in spontaneously hypertensive rats(SHR); NS mmeans not significant; type: functional, organism-based; design: dose 17 mg/kg; conditions: Artery; summary of the method: as §1
Rattus norvegicus [16] = experiment: Percentage of fall in systolic blood pressure (SBP) at the following hours after dosing at 17 mg/kg (po) at 5 hr in spontaneously hypertensive rats(SHR); type: functional, Artery; summary of the method: as §1
Rattus norvegicus [17] = experiment: Percentage of fall in systolic blood pressure (SBP) at the following hours after dosing at 8 mg/kg (po) at 2 hr in spontaneously hypertensive rats(SHR); NS means not significant; type: functional, organism-based; design: dose 8 mg/kg; conditions: Artery; summary of the method: as §1
Rattus norvegicus [18] = experiment: Percentage of fall in systolic blood pressure (SBP) at the following hours after dosing at 8 mg/kg (po) at 5 hr in spontaneously hypertensive rats(SHR); type: functional, Artery; summary of the method: as §1
Rattus norvegicus [19] = experiment: Percentage of fall in systolic blood pressure (SBP) at the following hours after dosing at 8 mg/kg (po) at 7.5 hr in spontaneously hypertensive rats(SHR); type: functional, Artery; summary of the method: as §1
Rattus norvegicus [20] = experiment: Percentage of fall in systolic blood pressure (SBP) at the following hours after dosing at 8 mg/kg (po) at 24 hr in spontaneously hypertensive rats(SHR); type: functional, Artery; summary of the method: as §1
Rattus norvegicus [21] = experiment: […] systolic blood pressure (SBP) for compound-treated group relative to the value for untreated control at 17 mg/kg dose (po) in spontaneously hypertensive rats(SHR); type: functional, Artery; summary of the method: as §1
Rattus norvegicus [22] = experiment: […] systolic blood pressure (SBP) for compound-treated group relative to the value for untreated control at 8 mg/kg dose (po) in spontaneously hypertensive rats(SHR); type: functional, Artery; summary of the method: as §1
Rattus norvegicus [23] = experiment: Evaluated for the percentage inhibition of the depressor response of isoproterenol (0.25 mg/kg, iv) in spontaneously hypertensive rats at 150 mg/kg peroral dose
Rattus norvegicus [24] = experiment: Percentage of fall in systolic blood pressure (SBP) after dosing at 17 mg/kg (po) at 24 hr in spontaneously hypertensive rats(SHR); type: functional, Artery; summary of the method: as §1
Rattus norvegicus [25] = experiment: Percentage of fall in systolic blood pressure (SBP) after dosing at 17 mg/kg (po) at 2 hr in spontaneously hypertensive rats(SHR). NS means not significant; type: functional, organism-based; design: dose 17 mg/kg; conditions: Artery; summary of the method: as §1
Rattus norvegicus [26] = experiment: Percentage of fall in systolic blood pressure (SBP) after dosing at 17 mg/kg (po) at 5 hr in spontaneously hypertensive rats(SHR); type: functional, Artery; summary of the method: as §1
Rattus norvegicus [27] = experiment: Percentage of fall in systolic blood pressure (SBP) after dosing at 17 mg/kg (po) at 7.5 hr in spontaneously hypertensive rats(SHR); type: functional, Artery; summary of the method: as §1
Rattus norvegicus [28] = experiment: Percentage of fall in systolic blood pressure (SBP) after dosing at 8 mg/kg (po) at 2 hr in spontaneously hypertensive rats(SHR). NS means not significant; type: functional, organism-based; design: dose 8 mg/kg; conditions: Artery; summary of the method: as §1
Rattus norvegicus [29] = experiment: Percentage of fall in systolic blood pressure (SBP) after dosing at 8 mg/kg (po) at 7.5 hr in spontaneously hypertensive rats(SHR); type: functional, Artery; summary of the method: as §1
Rattus norvegicus [30] = experiment: Percentage of fall in systolic blood pressure (SBP) after dosing at 8 mg/kg at 24 hr in spontaneously hypertensive rats(SHR). NS means not significant; type: functional, organism-based; design: dose 8 mg/kg; conditions: Artery; summary of the method: as §1
Rattus norvegicus [31] = experiment: Evaluated for the percentage inhibition of the depressor response of isoproterenol (0.25 mg/kg, iv) in spontaneously hypertensive rats at 150 mg/kg perorally; NI means no inhibition at 10 mg/kg, iv; type: functional, organism-based
Summary of the method: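 Male SHR, three per group, dosed orally 150 mg/kg as suspension in 4% Clearjel. At 4 h, anesthetized with sodium pentobarbital (45 mg/kg, ip); femoral artery and vein cannulated; arterial pressure monitored continuously. Isoproterenol given iv in 0.1 mL saline; depressor response compared with Clearjel vehicle-treated rats as percentage inhibition.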

Adrenergic receptor beta [32] = biological target: T1, Adrenergic receptor beta; experiment: Evaluated for beta-receptor affinity determined in rat brain membrane fraction with [3H]- dihydroalprenolol; type: cell membranes

Structure (SMILES): O=c1c(-c2ccccc2)c(-c2ccccc2)oc2cc(OCC(O)CNC3CCCCC3)ccc12 (configuration not stated)
- Decrease in SBP (Rattus norvegicus [1]): 16%
- Decrease in SBP (Rattus norvegicus [2]): inactive
- Decrease in SBP (Rattus norvegicus [3]): 10%
- Decrease in SBP (Rattus norvegicus [4]): 13%
- SBP (Rattus norvegicus [5]): 216 mmHg

- Ki (Adrenergic receptor beta [8]): > 0.00005 M
Structure (SMILES): CCCCNCC(O)COc1ccc2c(=O)c(-c3ccccc3)c(-c3ccccc3)oc2c1 (configuration not stated)
- Decrease in SBP (Rattus norvegicus [6]): inactive
- Decrease in SBP (Rattus norvegicus [2]): inactive
- Decrease in SBP (Rattus norvegicus [7]): inactive
- Decrease in SBP (Rattus norvegicus [4]): 11%
- SBP (Rattus norvegicus [5]): 199 mmHg

Structure (SMILES): C=CCNCC(O)COc1ccc2c(=O)c(-c3ccccc3)c(-c3ccccc3)oc2c1 (configuration not stated)
- Decrease in SBP (Rattus norvegicus [1]): 9%
- Decrease in SBP (Rattus norvegicus [9]): inactive
- Decrease in SBP (Rattus norvegicus [3]): 10%
- Decrease in SBP (Rattus norvegicus [4]): 11%
- SBP (Rattus norvegicus [5]): 197 mmHg
- inhibition (Rattus norvegicus [10]): inactive

Structure (SMILES): CCCCCCNCC(O)COc1ccc2c(=O)c(-c3ccccc3)c(-c3ccccc3)oc2c1.Cl (configuration not stated)
- Decrease in SBP (Rattus norvegicus [6]): inactive
- Decrease in SBP (Rattus norvegicus [2]): inactive
- Decrease in SBP (Rattus norvegicus [7]): inactive
- Decrease in SBP (Rattus norvegicus [11]): inactive
- SBP (Rattus norvegicus [5]): 200 mmHg

Structure (SMILES): CCCN(C)CC(O)COc1ccc2c(=O)c(-c3ccccc3)c(-c3ccccc3)oc2c1.O=C(O)/C=C\C(=O)O (configuration not stated)
- Decrease in SBP (Rattus norvegicus [1]): 18%
- Decrease in SBP (Rattus norvegicus [12]): 7%
- Decrease in SBP (Rattus norvegicus [3]): 9%
- Decrease in SBP (Rattus norvegicus [4]): 10%
- SBP (Rattus norvegicus [5]): 199 mmHg
- inhibition (Rattus norvegicus [10]): inactive

- Ki (Adrenergic receptor beta [8]): > 0.00005 M
Structure (SMILES): CCCNCC(O)COc1ccc2c(=O)c(-c3ccccc3)c(-c3ccccc3)oc2c1 (configuration not stated)
- Decrease in SBP (Rattus norvegicus [13]): 20%
- Decrease in SBP (Rattus norvegicus [14]): 14%
- Decrease in SBP (Rattus norvegicus [15]): inactive
- Decrease in SBP (Rattus norvegicus [16]): 11%
- Decrease in SBP (Rattus norvegicus [17]): inactive
- Decrease in SBP (Rattus norvegicus [18]): 12%
- Decrease in SBP (Rattus norvegicus [19]): 16%
- Decrease in SBP (Rattus norvegicus [20]): 10%
- SBP (Rattus norvegicus [21]): 198 mmHg
- SBP (Rattus norvegicus [22]): 191 mmHg
- inhibition (Rattus norvegicus [23]): inactive

- Ki (Adrenergic receptor beta [32]): > 0.00005 M
Structure (SMILES): CC(C)NCC(O)COc1ccc2c(=O)c(-c3ccccc3)c(-c3ccccc3)oc2c1.Cl (configuration not stated)
- Decrease in SBP (Rattus norvegicus [24]): 11%
- Decrease in SBP (Rattus norvegicus [25]): inactive
- Decrease in SBP (Rattus norvegicus [26]): 14%
- Decrease in SBP (Rattus norvegicus [27]): 20%
- Decrease in SBP (Rattus norvegicus [28]): inactive
- Decrease in SBP (Rattus norvegicus [29]): 8%
- Decrease in SBP (Rattus norvegicus [30]): inactive
- Decrease in SBP (Rattus norvegicus [18]): 10%
- inhibition (Rattus norvegicus [31]): inactive
- SBP (Rattus norvegicus [21]): 195 mmHg
- SBP (Rattus norvegicus [22]): 198 mmHg
